Test results taken from PMC4184708 (Pharmacology Research & Perspectives, 2014).
Values belong to the compound of their own block, whether it stands above or below them.

Assays:
[1] = Acetaminophen deconvolution profiles and rate of gastric emptying; type: in vivo, male Sprague–Dawley rats; conditions: rats, deconvolution profile, after 30 min
[2] = Pharmacokinetics of acetaminophen; type: in vivo, male Sprague–Dawley rats; conditions: rats
[3] = Pharmacokinetics of vigabatrin after iv or oral administration to rats; type: in vivo, male Sprague–Dawley rats
Caco-2 cell monolayers = assay: Transepithelial apical to basolateral; type: in vitro ADME, human; conditions: Caco-2 monolayers, NaCl-reduced HBSS versus HBSS
In short: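 Caco-2 cells (passages 10–18) were seeded at 8.9·10^4 cells cm−2 on 1.12 cm2 polycarbonate inserts (0.4 μm) and run 20 days post seeding, with TEER monitored. 1.0 mmol/L test compound was applied apically, alone or with amino acid or dipeptide inhibitors (35.0–152.5 mmol/L) in NaCl-reduced HBSS (mannitol to 270–310 mOsmol L−1), or with low fat infant formula 150 mg mL−1 in water. Controls were in HBSS and NaCl-reduced HBSS.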

Caco-2 cells = assay: Apical vigabatrin uptake in Caco-2 cells; type: in vitro ADME, human
In short: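 Caco-2 cells (passages 10–18) were seeded at 8.9·10^4 cells cm−2 in 24-well plates and used 6 days post seeding. Low fat infant formula: 150 mg mL−1 was incubated 15 min at 37°C, centrifuged 15 min at 18000g and 4°C, and the supernatant was re-spun to remove lipids. Uptake rate is in nmol min−1 cm−2; n = 3–4.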

Absorption rate constant = type: in vivo, male Sprague–Dawley rats; conditions: rats
[4] = Paracellular flux: A–B transport of [14C]-mannitol across Caco-2 cell monolayers; type: in vitro ADME; conditions: human
[5] = rats, vigabatrin 1.0 mg kg^−1 PO, formulation 1, dietary component none
[6] = rats, vigabatrin 1.0 mg kg^−1 PO, formulation 5, with Sar 200 mg kg^−1
[7] = rats, vigabatrin 1.0 mg kg^−1 PO, formulation 6, with BCH 200 mg kg^−1
[8] = rats, vigabatrin 10 mg kg^−1 PO, formulation 7, dietary component none
[9] = rats, vigabatrin 10 mg kg^−1 PO, formulation 10, with Sar 200 mg kg^−1
[10] = oral coadministration with 120 mg kg^−1 acetaminophen

Compound: CC(=O)Nc1ccc(O)cc1 [acetaminophen]
cumulative fraction of acetaminophen absorbed [1]: about 90%
AUC(0-inf) ([2]; male, Sprague-Dawley, rat, plasma, iv, 120 mg/kg, AUC0–∞, acetaminophen 120 mg kg^−1 iv, formulation 00, dietary component none): 155000 ± 4000 ng·h/mL
k el ([2]; male, Sprague-Dawley, rat, plasma, iv, 120 mg/kg, ke, acetaminophen 120 mg kg^−1 iv, formulation 00, dietary component none): 0.000306 s⁻¹
Fabs ([2]; acetaminophen 120 mg kg^−1 iv, formulation 00, dietary component none): 100 ± 3%

Compound: OC[C@@H](O)[C@@H](O)[C@H](O)[C@H](O)CO [mannitol, D-[1-^14C]-mannitol]
Papp [4]: 0.16 ×10⁻⁶ cm/s

Compound: CNCC(=O)O [Sar, sarcosine]
effect on Cmax of acetaminophen [2, 10]: did not alter
effect on tmax of acetaminophen [2, 10]: did not alter
effect on tmax of vigabatrin ([3]; rats, oral coadministration with 1.0 and 10.0 mg kg^−1 vigabatrin): significant prolonging effect
effect on Cmax of vigabatrin ([3]; rats, oral coadministration with vigabatrin): significantly decreased

Results, then the compound that gave them:

clearance ([3]; male, Sprague-Dawley, rat, plasma, iv, 1 mg/kg): 7.1 mL/min/kg
AUC(0-inf) ([3]; male, Sprague-Dawley, rat, plasma, po, 10 mg/kg, AUC0–∞, rats, vigabatrin 10 mg kg^−1 PO, formulation 7, dietary component none): 17800 ± 808 ng·h/mL
Cmax ([3]; male, Sprague-Dawley, rat, plasma, po, 10 mg/kg, Cmax, rats, vigabatrin 10 mg kg^−1 PO, formulation 7, dietary component none): 13600 ± 953 ng/mL
k el ([3]; male, Sprague-Dawley, rat, plasma, po, 10 mg/kg, ke, rats, vigabatrin 10 mg kg^−1 PO, formulation 7, dietary component none): 0.000194 s⁻¹
Tmax ([3]; male, Sprague-Dawley, rat, plasma, po, 10 mg/kg, tmax, median [Q1, Q3], rats, vigabatrin 10 mg kg^−1 PO, formulation 7, dietary component none): 19.8 min
time of maximal plasma concentration (Cmax) after oral administration ([3]; rats, oral administration of 1.0 or 10.0 mg kg^−1 vigabatrin): 0.25 to 0.33 h
CL [3, 5]: 9.68 ± 0.5 mL/min/kg
Fabs [3, 5]: 72 ± 4%
CL [3, 6]: 9.53 ± 0.383 mL/min/kg
Fabs [3, 6]: 73 ± 3%
CL [3, 7]: 9.13 ± 0.333 mL/min/kg
Fabs [3, 7]: 76 ± 3%
Fabs ([3]; rats, vigabatrin 1.0 mg kg^−1 iv, formulation 0, dietary component none): 100%
CL [3, 8]: 9.45 ± 0.4 mL/min/kg
Fabs [3, 8]: 74 ± 3%
CL [3, 9]: 10.6 ± 0.533 mL/min/kg
Fabs [3, 9]: 66 ± 3%
transport of vigabatrin in the apical to basolateral direction (Caco-2 cell monolayers): unaffected
apical vigabatrin uptake rate (Caco-2 cells; apical pH 6.0, control): 1.01 ± 0.11 nmol min^−1 cm^−2
apical vigabatrin uptake rate (Caco-2 cells; apical pH 6.0, in the presence of Gly-Gly): 0.48 ± 0.07 nmol min^−1 cm^−2
apical vigabatrin uptake rate (Caco-2 cells; apical pH 6.0, in the presence of low fat infant formula): 0.53 ± 0.09 nmol min^−1 cm^−2
apical vigabatrin uptake rate (Caco-2 cells; apical pH 7.4, control): 0.31 ± 0.04 nmol min^−1 cm^−2
apical vigabatrin uptake rate (Caco-2 cells; apical pH 7.4, in the presence of Gly-Gly): 0.25 ± 0.03 nmol min^−1 cm^−2
apical vigabatrin uptake rate (Caco-2 cells; apical pH 7.4, in the presence of low fat infant formula): 0.28 ± 0.06 nmol min^−1 cm^−2
ka (Absorption rate constant; vigabatrin 1 mg kg^−1, DC fitted to eq. 9, with Low fat milk): 5.2 ± 0.3
ka (Absorption rate constant; vigabatrin 1 mg kg^−1, DC fitted to eq. 9, with Milk): 5.3 ± 0.9
ka (Absorption rate constant; vigabatrin 1 mg kg^−1, DC fitted to eq. 9, with Sar): 2.9 ± 0.2
ka (Absorption rate constant; vigabatrin 1 mg kg^−1, PC fitted to eq. 10, with Low fat milk): 2.6 ± 0.1
ka (Absorption rate constant; vigabatrin 1 mg kg^−1, PC fitted to eq. 10, with Milk): 2.8 ± 0.3
ka (Absorption rate constant; vigabatrin 1 mg kg^−1, PC fitted to eq. 10, with Sar): 1.6 ± 0.1
ka (Absorption rate constant; vigabatrin 1 mg kg^−1, deconvolution curve (DC) fitted to eq. 9, Control): 7.9 ± 1.9
ka (Absorption rate constant; vigabatrin 10 mg kg^−1, DC fitted to eq. 9, with Low fat milk): 5.0 ± 0.3
ka (Absorption rate constant; vigabatrin 10 mg kg^−1, DC fitted to eq. 9, with Milk): 4.1 ± 0.5
ka (Absorption rate constant; vigabatrin 10 mg kg^−1, DC fitted to eq. 9, with Sar): 3.2 ± 0.2
ka (Absorption rate constant; vigabatrin 10 mg kg^−1, PC fitted to eq. 10, with Low fat milk): 2.6 ± 0.1
ka (Absorption rate constant; vigabatrin 10 mg kg^−1, PC fitted to eq. 10, with Milk): 2.6 ± 0.3
ka (Absorption rate constant; vigabatrin 10 mg kg^−1, PC fitted to eq. 10, with Sar): 1.7 ± 0.1
ka (Absorption rate constant; vigabatrin 10 mg kg^−1, deconvolution curve (DC) fitted to eq. 9, Control): 8.1 ± 2.3
Compound: C=CC(N)CCC(=O)O (stereo not drawn) [vigabatrin]

effect on the pharmacokinetic parameters of vigabatrin absorption ([3]; rats, oral administration of 1.0 mg kg^−1 vigabatrin): did not significantly alter
Compound: NC1(C(=O)O)CC2CCC1C2 (stereo not drawn) [BCH, 2-amino-2-norbornanecarboxylic acid]
